Test results from ChEMBL document CHEMBL1124252, “Structure-activity relationships in 1,4-benzodioxan-related compounds. Investigation on the role of the dehydrodioxane ring on alpha 1-adrenoreceptor blocking activity” (J Med Chem, 1988).

Legend:
[1] = target: Adrenergic receptor alpha (Rattus norvegicus) (UniProt P15823+P23944+P43140+P22086+P19328+P22909); assay: The alpha-1/alpha-2 selectivity ratio is the antilog of the difference between pA2 values at alpha-1 and alpha-2 adrenoceptors
[2] = target: T1, Adrenergic receptor alpha-2 (Rattus norvegicus, UniProt P22086+P19328+P22909); assay: Alpha-2 adrenergic receptor blocking activity against clonidine-induced depression of the twitch response in prostatic portion of rat vas deferens; format: tissue-based
T1 sequence (P22086 whole entry): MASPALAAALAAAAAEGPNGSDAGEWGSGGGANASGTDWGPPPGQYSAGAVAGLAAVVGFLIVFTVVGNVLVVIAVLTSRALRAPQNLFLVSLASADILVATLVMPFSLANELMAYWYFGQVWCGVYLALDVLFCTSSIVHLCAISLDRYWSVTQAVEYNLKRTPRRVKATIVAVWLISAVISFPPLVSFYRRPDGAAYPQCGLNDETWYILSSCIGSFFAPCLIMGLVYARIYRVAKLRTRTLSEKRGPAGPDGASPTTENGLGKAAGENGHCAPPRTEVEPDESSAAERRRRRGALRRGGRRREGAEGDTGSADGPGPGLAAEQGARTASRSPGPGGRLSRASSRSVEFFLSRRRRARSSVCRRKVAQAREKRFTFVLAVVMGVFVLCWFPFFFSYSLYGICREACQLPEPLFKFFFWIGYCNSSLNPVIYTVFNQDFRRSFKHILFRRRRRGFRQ
T1 sequence (P19328 whole entry): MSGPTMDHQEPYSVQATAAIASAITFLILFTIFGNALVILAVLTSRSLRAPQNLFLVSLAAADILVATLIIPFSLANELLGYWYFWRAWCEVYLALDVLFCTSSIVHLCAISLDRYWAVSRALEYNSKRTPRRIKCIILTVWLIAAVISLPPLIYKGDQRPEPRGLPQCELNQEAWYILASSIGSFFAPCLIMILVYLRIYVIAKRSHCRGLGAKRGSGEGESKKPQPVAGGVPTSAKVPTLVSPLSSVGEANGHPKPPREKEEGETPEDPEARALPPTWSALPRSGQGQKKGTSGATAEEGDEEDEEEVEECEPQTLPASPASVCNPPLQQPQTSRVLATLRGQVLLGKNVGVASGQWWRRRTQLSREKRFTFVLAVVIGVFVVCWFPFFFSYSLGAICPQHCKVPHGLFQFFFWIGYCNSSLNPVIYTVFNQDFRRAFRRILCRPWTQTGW
T1 sequence (P22909 whole entry): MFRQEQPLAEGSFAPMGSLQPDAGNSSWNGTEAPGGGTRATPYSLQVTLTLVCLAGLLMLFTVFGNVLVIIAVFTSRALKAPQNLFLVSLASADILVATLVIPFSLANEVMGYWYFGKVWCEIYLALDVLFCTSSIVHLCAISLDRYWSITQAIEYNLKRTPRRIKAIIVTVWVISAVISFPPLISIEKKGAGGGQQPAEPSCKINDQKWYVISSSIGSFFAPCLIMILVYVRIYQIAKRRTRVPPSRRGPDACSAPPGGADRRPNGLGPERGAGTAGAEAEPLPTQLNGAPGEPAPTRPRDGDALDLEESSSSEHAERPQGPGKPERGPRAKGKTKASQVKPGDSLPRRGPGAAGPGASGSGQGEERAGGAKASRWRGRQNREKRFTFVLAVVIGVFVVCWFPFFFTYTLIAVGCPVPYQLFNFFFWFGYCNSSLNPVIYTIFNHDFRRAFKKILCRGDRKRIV
Summary of the method: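 Prostatic halves (12 mm) from male albino rat vas deferens, Krebs with propranolol 1 μM and cocaine 10 μM, 0.5–0.8 g tension, field-stimulated at 0.1 Hz, 3-ms pulses, 10-35 V. After ≥1 h equilibration, cumulative clonidine curves on twitch inhibition before and after 30 min antagonist. Dose ratios taken at 50% twitch inhibition; pA2 via Schild plot, slope constrained to -1.0.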

[3] = target: T2, Adrenergic receptor alpha-1 (Rattus norvegicus, UniProt P15823+P23944+P43140); assay: Alpha-1 adrenergic receptor blocking activity against norepinephrine-induced contraction in epididymal portion of rat vas deferens; format: tissue-based
T2 sequence (P15823 whole entry): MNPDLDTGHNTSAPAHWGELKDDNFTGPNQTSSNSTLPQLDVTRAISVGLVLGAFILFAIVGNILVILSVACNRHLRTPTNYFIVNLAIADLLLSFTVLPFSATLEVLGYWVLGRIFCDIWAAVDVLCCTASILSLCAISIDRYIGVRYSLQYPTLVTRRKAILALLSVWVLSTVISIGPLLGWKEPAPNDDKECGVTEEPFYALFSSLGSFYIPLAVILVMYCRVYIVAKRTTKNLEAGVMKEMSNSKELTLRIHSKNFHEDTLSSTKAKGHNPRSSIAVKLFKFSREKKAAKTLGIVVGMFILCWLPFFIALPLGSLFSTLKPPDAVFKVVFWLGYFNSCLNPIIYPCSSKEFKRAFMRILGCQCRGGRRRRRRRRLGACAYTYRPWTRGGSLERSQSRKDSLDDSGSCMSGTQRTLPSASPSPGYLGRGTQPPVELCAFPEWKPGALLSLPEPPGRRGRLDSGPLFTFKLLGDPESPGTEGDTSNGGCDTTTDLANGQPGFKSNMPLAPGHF
T2 sequence (P23944 whole entry): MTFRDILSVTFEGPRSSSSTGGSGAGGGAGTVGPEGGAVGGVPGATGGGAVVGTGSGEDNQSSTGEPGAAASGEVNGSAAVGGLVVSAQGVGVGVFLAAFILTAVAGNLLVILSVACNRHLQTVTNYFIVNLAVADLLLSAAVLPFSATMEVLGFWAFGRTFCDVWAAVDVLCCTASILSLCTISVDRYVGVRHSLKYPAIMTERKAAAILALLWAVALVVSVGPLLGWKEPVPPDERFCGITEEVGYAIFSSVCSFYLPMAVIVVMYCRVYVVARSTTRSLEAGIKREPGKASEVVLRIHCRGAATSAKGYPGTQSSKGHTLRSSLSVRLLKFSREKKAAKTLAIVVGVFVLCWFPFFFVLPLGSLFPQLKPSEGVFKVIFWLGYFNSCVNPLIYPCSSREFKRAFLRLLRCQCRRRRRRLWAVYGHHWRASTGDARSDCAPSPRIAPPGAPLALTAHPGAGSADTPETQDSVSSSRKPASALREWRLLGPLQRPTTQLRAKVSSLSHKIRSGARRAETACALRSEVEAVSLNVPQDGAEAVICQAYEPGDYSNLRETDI
T2 sequence (P43140 whole entry): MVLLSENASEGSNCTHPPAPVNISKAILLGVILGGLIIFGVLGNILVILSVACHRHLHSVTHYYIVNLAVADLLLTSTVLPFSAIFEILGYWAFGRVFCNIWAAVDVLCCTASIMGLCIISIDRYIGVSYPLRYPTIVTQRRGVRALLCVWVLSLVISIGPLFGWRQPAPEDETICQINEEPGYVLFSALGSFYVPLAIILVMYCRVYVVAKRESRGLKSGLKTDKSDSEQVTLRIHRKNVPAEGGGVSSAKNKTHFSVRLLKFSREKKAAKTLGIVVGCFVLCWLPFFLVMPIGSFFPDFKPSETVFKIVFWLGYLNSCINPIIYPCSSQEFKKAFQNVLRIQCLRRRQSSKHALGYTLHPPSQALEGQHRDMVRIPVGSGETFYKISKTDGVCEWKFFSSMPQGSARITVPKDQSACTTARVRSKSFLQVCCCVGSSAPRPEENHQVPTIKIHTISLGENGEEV
Summary of the method: (§1)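 Epididymal halves (14 mm) of vas deferens from male albino rats (175-200 g), Krebs with propranolol 1 μM and cocaine 10 μM, 0.4 g tension. Equilibrated ≥1 h; cumulative norepinephrine curves, first discarded, second control, third after 30 min antagonist. Time-control tissues run in parallel. pA2 from Schild plots constrained to slope -1.0, each concentration tested five times.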

[4] = target: T2, Adrenergic receptor alpha-1; assay: Alpha-1-Adrenoceptor blocking activity against norepinephrine-induced contraction in epididymal portion of rat vas deferens; format: functional, tissue-based; summary of the method: as §1

SMILES | Selectivity [1] | pA2 [2] | pA2 [3] | pA2 [4]
COc1cccc(OC)c1OCCNC[C@@H]1COc2ccccc2[C@@H]1O | 13 | 6.1 | 7.22 | –
COc1cccc(OC)c1OCCNC[C@@H]1COc2ccccc2[C@H]1O | 17 | 6.09 | 7.33 | –
COc1cccc(OC)c1OCCNC[C@@H]1C[S@@+]([O-])c2ccccc2O1 (relative stereo) | 30 | 6.24 | 7.71 | –
COc1cccc(OC)c1OCCNCc1ccc2ccccc2c1 | 22 | 6.4 | 7.75 | –
COc1cccc(OC)c1OCCNCc1cc2ccccc2[nH]1 | 4 | 6.04 | – | 6.6
COc1cccc(OC)c1OCCNCc1cccc2ccccc12 | 8 | 6.41 | 7.33 | –
COc1cccc(OC)c1OCCNC[C@@H]1C[S@+]([O-])c2ccccc2O1 (relative stereo) | 20 | 6.24 | 7.54 | –
COc1cccc(OC)c1OCCNC[C@@H]1CS(=O)(=O)c2ccccc2O1 | 6 | 5.8 | – | 6.6

The next lines start with the values.

Selectivity [1] | pA2 [2] | pA2 [3] | pA2 [4] | SMILES
49 | 6.28 | 7.97 | – | COc1cccc(OC)c1OCCNC[C@@H]1COc2ccccc2C1
229 | 6.53 | 8.89 | – | COc1cccc(OC)c1OCCNC[C@@H]1CSc2ccccc2C1=O
257 | 6.52 | 8.93 | – | COc1cccc(OC)c1OCCNC[C@@H]1COc2ccccc2C1=O
407 | 6.63 | 9.24 | – | COc1cccc(OC)c1OCCNCC1COc2ccccc2O1 (stereo not given)
141 | 7.05 | – | 9.2 | COc1cccc(OC)c1OCCNC[C@@H]1CCc2ccccc2O1
469 | 6.15 | 9.05 | – | COc1cccc(OC)c1OCCNC[C@@H]1CSc2ccccc2O1
71 | 6.09 | 7.94 | – | COc1cccc(OC)c1OCCNC[C@@H]1COc2ccccc2S1
